The record followed here is ChEMBL document CHEMBL1142987, “Cinnamoyl compounds as simple molecules that inhibit p300 histone acetyltransferase” (J Med Chem, 2007).

Active and inactive are the calls of the source. The calls are words filed in the database; no cut-off is given here. Where only a bound is given, the exact number is not on record here.

Test [1] concerns the target T1, Histone acetyltransferase p300 (Homo sapiens, UniProt Q09472). In words: Activity of GST-p300 HAT assessed as HAT activity at 21 uM. In a few lines: (§1)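 The same in vitro HAT assay was run with equal molar amounts of p300, PCAF and GCN5, each with a test compound at 5 or 21 µM. Acetylation was quantified by densitometry and expressed as percent variation from the DMSO-treated sample. Values are the mean of three independent experiments ± standard error.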

Test [2] deals with T1, Histone acetyltransferase p300. In words: Inhibition of GST-p300 HAT assessed as histone acetylation. The essentials: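 Recombinant histones H1, H2A, H2B, H3 and H4 were acetylated in vitro by the p300 HAT domain. Acetylated histones were detected by gel autoradiography, with Coomassie staining for total histone. IC50 was taken from densitometric dose–response curves, as the mean of at least three separate experiments.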

Test [3] addresses Histone acetyltransferase KAT2A (Homo sapiens) (UniProt Q92830). In words: Activity of GST-GCN5 assessed as HAT activity at 21 uM. In a few lines:
as §1

Test [4] addresses Histone acetyltransferase KAT2B (Homo sapiens) (UniProt Q92831). In words: Activity of GST-PCAF assessed as HAT activity at 21 uM. In a few lines:
as §1

The subject of test [5] is HeLa. In words: Acetylation of H3 in HeLa cells expressing H2B-EYFP upto 200 uM. It counts as functional, cell-based. To be noted: Homo sapiens. In a few lines:
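H2B-EYFP HeLa cells in 10% FCS-DMEM were treated with various compound concentrations up to 200 µM, then immunostained with anti-acetyl-H3 antibodies. H2B-EYFP fluorescence served as an internal control for protein expression.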

The target in test [6] is T1, Histone acetyltransferase p300. In words: Inhibition of full length GST-p300 expressed in Sf9 cells assessed as histone acetylation.
For test [7] the target is unchanged. In words: Inhibition of GST-p300 HAT expressed in bacteria assessed as histone acetylation. The essentials:
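Recombinant histones H1, H2A, H2B, H3 and H4 were acetylated in vitro by the p300 HAT domain. Compounds were tested at 25–400 µM, or from 0.19 µM for one compound. Acetylated histones were detected by gel autoradiography, with Coomassie staining for total histone. IC50 was taken from densitometric dose–response curves, as the mean of at least three separate experiments.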

The target of test [8] is Histone acetyltransferase KAT2A (Homo sapiens) (UniProt Q92830). As to the kind of experiment: Activity of GST-GCN5 assessed as HAT activity at 5 uM. The essentials:
as §1

The subject of test [9] is HeLa. In words: Cytotoxicity in HeLa cells expressing H2B-EYFP above 20 uM. The format is functional, cell-based. The settings on record: Homo sapiens, in the assay text read “above 40 uM” for “above 20 uM”. The essentials:
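Cell toxicity in compound-treated H2B-EYFP HeLa cells was scored as decreased H2B-EYFP fluorescence.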

Test [10] has as its system HeLa. In words: Reduction of acetylation in HeLa cells expressing H2B-EYFP at 20 uM. It counts as functional, Homo sapiens. Further details: scale not given: the % may be the effect or the level left. The essentials: (§2)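 HeLa cells stably expressing H2B-EYFP were grown in 10% FCS-DMEM and treated with 20 or 40 µM compound or DMSO. Cells were then immunostained for acetyl-H3. Mean anti-acetyl-H3 fluorescence was normalized to H2B-EYFP fluorescence in the same cells and expressed as percent inhibition versus DMSO. Each of three independent experiments analyzed 150 cells; mean and standard error are reported.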

Test [11] has as its target T1, Histone acetyltransferase p300. In words: Activity of GST-p300 HAT assessed as HAT activity at 5 uM. In a few lines:
as §1

The subject of test [12] is HeLa. As to the kind of experiment: Reduction of acetylation in HeLa cells expressing H2B-EYFP at 40 uM. It counts as functional, Homo sapiens. Further details: scale not given: the % may be the effect or the level left. In a few lines:
as §2

T1 sequence (Q09472 whole entry): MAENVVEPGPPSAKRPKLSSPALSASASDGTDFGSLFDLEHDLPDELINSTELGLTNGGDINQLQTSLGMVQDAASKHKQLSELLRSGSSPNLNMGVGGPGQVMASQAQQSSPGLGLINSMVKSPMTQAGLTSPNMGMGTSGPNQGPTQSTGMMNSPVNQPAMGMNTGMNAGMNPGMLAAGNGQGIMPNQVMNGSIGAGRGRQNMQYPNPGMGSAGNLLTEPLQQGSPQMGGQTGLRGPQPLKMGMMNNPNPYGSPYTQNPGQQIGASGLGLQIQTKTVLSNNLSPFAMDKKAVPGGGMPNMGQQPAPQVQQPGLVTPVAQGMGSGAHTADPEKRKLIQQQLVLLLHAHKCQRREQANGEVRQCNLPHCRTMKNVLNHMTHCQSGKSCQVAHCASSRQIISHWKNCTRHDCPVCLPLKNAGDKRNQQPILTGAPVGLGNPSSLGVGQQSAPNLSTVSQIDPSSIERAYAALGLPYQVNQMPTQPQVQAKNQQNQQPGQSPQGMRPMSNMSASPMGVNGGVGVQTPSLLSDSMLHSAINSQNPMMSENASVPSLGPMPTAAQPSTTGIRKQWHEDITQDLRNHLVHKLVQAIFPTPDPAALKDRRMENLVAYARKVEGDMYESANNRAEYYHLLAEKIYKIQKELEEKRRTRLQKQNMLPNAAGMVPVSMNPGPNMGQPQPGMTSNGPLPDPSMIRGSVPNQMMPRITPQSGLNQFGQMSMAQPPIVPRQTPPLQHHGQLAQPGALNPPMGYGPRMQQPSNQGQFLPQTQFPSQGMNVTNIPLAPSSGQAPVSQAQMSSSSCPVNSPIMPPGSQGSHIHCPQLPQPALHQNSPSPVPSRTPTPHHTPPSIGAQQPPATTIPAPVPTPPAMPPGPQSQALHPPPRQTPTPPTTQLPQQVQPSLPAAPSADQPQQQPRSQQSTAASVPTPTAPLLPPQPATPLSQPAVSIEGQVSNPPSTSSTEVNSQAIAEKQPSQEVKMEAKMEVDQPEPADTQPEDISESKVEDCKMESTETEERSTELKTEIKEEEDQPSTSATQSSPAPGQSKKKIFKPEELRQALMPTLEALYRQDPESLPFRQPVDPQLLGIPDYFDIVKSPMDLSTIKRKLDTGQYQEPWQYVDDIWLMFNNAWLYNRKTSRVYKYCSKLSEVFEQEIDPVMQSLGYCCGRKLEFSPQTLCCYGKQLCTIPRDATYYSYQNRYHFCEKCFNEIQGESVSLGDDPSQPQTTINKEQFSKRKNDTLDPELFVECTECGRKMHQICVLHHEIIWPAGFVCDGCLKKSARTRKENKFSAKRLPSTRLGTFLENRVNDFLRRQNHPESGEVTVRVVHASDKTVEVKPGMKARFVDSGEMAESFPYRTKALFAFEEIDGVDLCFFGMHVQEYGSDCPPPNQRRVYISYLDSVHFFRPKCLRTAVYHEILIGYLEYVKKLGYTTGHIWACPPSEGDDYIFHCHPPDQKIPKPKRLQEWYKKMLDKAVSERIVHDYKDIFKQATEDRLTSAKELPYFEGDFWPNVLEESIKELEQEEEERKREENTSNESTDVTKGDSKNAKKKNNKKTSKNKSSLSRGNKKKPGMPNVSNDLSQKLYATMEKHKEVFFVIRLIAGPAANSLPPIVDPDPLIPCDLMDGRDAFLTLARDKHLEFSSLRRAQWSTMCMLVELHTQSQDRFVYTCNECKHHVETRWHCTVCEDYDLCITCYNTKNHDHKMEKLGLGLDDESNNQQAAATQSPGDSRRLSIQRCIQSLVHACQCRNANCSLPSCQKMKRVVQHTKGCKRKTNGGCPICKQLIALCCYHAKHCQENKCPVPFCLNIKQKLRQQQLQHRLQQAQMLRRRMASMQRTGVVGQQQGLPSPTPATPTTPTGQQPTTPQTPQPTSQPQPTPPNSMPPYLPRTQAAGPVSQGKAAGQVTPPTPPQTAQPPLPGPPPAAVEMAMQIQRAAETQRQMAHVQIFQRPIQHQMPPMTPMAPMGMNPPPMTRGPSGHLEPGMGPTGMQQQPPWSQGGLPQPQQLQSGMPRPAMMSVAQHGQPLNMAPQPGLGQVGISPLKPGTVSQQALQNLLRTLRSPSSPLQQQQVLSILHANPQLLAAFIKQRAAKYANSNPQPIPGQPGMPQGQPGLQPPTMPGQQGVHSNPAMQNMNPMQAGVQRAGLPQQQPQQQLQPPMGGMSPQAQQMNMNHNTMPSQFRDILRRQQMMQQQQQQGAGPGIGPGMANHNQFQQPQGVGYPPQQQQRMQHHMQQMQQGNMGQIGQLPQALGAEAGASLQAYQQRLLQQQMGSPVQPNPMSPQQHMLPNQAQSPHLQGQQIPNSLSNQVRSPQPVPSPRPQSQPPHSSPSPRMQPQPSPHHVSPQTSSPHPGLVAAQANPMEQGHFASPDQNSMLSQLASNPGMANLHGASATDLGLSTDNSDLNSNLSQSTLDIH
Chain of Histone acetyltransferase KAT2A (Homo sapiens) (Q92830 2-837 limits assumed): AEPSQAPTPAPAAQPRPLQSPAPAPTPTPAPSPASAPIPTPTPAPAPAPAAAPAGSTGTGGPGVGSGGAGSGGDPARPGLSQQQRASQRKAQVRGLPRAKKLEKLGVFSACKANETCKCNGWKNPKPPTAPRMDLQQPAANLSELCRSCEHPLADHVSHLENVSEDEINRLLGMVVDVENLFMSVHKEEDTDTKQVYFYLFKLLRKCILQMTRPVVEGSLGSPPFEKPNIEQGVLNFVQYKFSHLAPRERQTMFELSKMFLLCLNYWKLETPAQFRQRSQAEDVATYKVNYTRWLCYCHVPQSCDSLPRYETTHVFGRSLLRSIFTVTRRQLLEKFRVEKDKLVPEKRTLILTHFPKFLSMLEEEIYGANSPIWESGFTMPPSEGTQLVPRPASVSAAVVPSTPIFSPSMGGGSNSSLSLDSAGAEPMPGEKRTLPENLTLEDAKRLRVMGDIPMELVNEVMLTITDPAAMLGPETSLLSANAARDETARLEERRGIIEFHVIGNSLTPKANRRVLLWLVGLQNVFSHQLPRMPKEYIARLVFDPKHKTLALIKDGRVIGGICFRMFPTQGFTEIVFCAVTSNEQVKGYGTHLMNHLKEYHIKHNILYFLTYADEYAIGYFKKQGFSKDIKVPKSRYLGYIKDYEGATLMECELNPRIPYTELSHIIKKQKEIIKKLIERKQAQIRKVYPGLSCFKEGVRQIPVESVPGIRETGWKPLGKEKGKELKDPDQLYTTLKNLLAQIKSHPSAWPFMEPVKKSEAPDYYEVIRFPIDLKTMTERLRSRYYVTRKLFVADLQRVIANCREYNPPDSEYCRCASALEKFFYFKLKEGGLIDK
Chain of Histone acetyltransferase KAT2B (Homo sapiens) (Q92831 whole entry, looked up): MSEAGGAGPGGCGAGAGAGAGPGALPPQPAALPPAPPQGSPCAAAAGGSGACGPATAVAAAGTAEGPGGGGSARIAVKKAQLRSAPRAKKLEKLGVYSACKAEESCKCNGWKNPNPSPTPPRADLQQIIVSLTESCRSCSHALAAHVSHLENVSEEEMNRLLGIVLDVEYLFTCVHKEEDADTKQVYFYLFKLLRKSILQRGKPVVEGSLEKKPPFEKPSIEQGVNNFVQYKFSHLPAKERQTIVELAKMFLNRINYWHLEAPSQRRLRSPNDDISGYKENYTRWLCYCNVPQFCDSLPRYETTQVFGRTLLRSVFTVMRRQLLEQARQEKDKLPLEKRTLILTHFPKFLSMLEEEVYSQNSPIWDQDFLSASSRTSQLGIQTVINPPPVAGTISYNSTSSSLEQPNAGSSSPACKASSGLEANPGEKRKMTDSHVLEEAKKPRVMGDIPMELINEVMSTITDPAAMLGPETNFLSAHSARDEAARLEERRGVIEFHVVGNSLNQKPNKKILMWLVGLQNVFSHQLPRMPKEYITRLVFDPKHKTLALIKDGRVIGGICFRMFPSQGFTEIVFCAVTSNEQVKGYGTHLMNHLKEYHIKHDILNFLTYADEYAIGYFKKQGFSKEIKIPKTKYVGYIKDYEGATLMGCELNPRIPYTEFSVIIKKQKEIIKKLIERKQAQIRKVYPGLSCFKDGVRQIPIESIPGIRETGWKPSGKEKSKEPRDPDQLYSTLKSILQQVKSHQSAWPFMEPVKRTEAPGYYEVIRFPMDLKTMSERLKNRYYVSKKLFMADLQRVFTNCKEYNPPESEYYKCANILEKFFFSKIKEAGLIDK

The IC50 is the concentration at which inhibition is half-maximal. In the case of `O=C(/C=C(O)/C=C/c1ccc(O)c(C(=O)O)c1)/C=C/c1ccc(O)c(C(=O)O)c1`, the Activity came to 50% in test [1], 38% in [3] and 68% in test [4]. Moreover, in test [2], the IC50 amounted to 21 µM. Besides, the result with HeLa [5] was inactive.

For `O=C1/C(=C/c2ccc(O)c(C(=O)O)c2)CCC/C1=C\c1ccc(O)c(C(=O)O)c1`, the IC50 in test [2] was 168 µM.

Turning to `O=C(/C=C(O)/C=C/c1ccc(O)c(O)c1)/C=C/c1ccc(O)c(O)c1`, in test [2], the IC50 worked out at 46 µM.

`COc1cc(/C=C/C(=O)CC(=O)/C=C/c2ccc(O)c(OC)c2)ccc1O`: the outcome in [6] and in [7] was inactive.

Regarding `O=C1/C(=C/c2ccc(O)c(Br)c2)CCC/C1=C\c1ccc(O)c(Br)c1`, the Activity is 70% in test [8], 30% in the test on HeLa [10], 50% in [11] and above 50% in the test on HeLa [12]. Also, the outcome in the test on HeLa [9] was Active. Moreover, in test [2], the IC50 is 5 µM.

Regarding `COc1cc(/C=C2\CCC/C(=C\c3ccc(O)c(OC)c3)C2=O)ccc1O` [CYCLOVALONE], the IC50 in test [2] was determined as 111 µM.

With `O=C(/C=C(O)/C=C/c1ccc(O)c(Br)c1)/C=C/c1ccc(O)c(Br)c1`, in [2], the IC50 was 33 µM.

On to `O=C1/C(=C/c2ccc(O)c(O)c2)CCC/C1=C\c1ccc(O)c(O)c1`, for which the IC50 in [2] was 233 µM.
